This is an account of results in paper PMC7217345 (Annals of Oncology, 2020).

The test system of data set [1] is patients with metastatic castration-resistant prostate cancer. In words: Phase I dose escalation. The format is in vivo, human. In a few lines: (§1)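 Open-label, single-centre 3+3 escalation in mCRPC. Capivasertib was given b.i.d. 4/7, starting at 320 mg with predefined escalation and de-escalation. A 7-day cycle 0 (single dose on D1) preceded 28-day cycles of capivasertib plus enzalutamide 160 mg daily. MTD/RP2D was the highest level with ≥6 patients and <1/3 with DLT. AEs were graded by CTCAE v4.0 from first dose to 30 days post-discontinuation. All treated patients were included.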

The test system is the same in data set [2]. Nature of the data set: Treatment-related adverse events. The format is in vivo, human. The conditions noted are these: Total N=15, with enzalutamide. In outline:
as §1

Data set [3] in a line: Plasma pharmacokinetics of capivasertib. The format is in vivo, human. In outline: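 Venous blood was sampled serially up to 48 h post-dose on C0D1 (capivasertib alone) and on C2D1, C2D4 and C2D11 (with enzalutamide). Cmax, Tmax and AUC8h were derived. Geometric means of dose-normalised Cmax and AUC8h were compared between cycle 2 and cycle 0.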
Data set [4] has as its system pSer9 GSK3β. In words: Pharmacodynamics: phosphorylated Ser9 GSK3β in platelet-rich plasma. Type of data set: in vivo, human. The settings on record: 400 mg alone (cycle 0). In outline:
(§2)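 mCRPC patients took a single capivasertib dose on cycle 0 day 1, followed by PK and PD sampling. Combination with enzalutamide 160 mg daily began at C1D1, with capivasertib b.i.d. on a 4/7 schedule. Platelet-rich plasma and hair follicles were assayed for pSer9 and total GSK3β and for pThr246 and total PRAS40. Statistics used one-way ANOVA with […] and Dunnett's tests, with P<0.05 as significant.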

In data set [5] the test system is pThr246 PRAS40. In words: Pharmacodynamics: phosphorylated Thr246 PRAS40 in hair follicles. Type of data set: in vivo, human. In outline: as §2
In data set [6] the test system is pERK. In words: IHC for pERK expression in tumour biopsies. The format is in vivo, human. The conditions noted are these: with enzalutamide, including two of the responders.
Data set [7] deals with patients. The settings on record: 4 days on and 3 days off every week (4/7); cited from earlier work.
The subject of data set [8] is metastatic prostate cancer patients. The settings on record: overall population; marked benefit for PTEN loss; cited from earlier work.

With `NC1(C(=O)N[C@@H](CCO)c2ccc(Cl)cc2)CCN(c2nc[nH]c3nccc2-3)CC1` [capivasertib], the “patients experiencing a DLT (maculopapular rash)” value in data set [1] (400 mg b.i.d., with enzalutamide) is recorded as 1/6. The “RP2D (recommended phase II dose)” value in data set [1] (4/7 schedule, with enzalutamide 160 mg daily) is 400 mg b.i.d. Moreover, the “fatal SAEs” value in data set [1] (all dose levels) is listed as “no fatal SAEs”. Also, the “patients with dosing interruption or reduction” value in data set [1] (beyond cycle 1, six of fourteen patients) came out at 42.9%. For the same molecule, the “dosing interruptions or reductions due to AEs” value in data set [1] (during the DLT period, five of nine patients) was 55.6%. Moreover, the “AEs judged to be treatment-related” value in data set [1] (of 259 AEs, safety population) was 42.5%. The AEs reported in data set [1] (safety population, all dose levels) was 259. In data set [2], the “Hyper-glycaemia, Grade 3/4” value is 26.7%. Further, in data set [3] (compared with capivasertib monotherapy), the “patients in whom enzalutamide decreased both Cmax and AUC” value was 11 out of 13. Also, the “approximate mean decrease of Cmax and AUC” value in data set [3] (cycle 2 (with enzalutamide) compared with cycle 0 (monotherapy)) was roughly 40%. Further, the figures for the “mean decrease in pGSK3β compared with baseline” value in data set [4] (2 h after dose), in data set [4] (4 h after dose) and in data set [4] (8 h after dose) were 56%, 44% and 22%, respectively. The “mean percentage reduction in PRAS40” value in data set [5] (320 mg with enzalutamide) is on record as −34%; in data set [5] (320 mg without enzalutamide), 38%; in data set [5] (400 mg with enzalutamide) it was 22%; in data set [5] (400 mg without enzalutamide), 23%; in data set [5] (480 mg with enzalutamide), 40%; in data set [5] (480 mg without enzalutamide), 26%. For the same molecule, the “pERK expression by IHC, post-treatment vs baseline” value in data set [6] is reported as “increased after treatment in three patients”. In data set [7], the “single-agent recommended phase II dose (RP2D)” value is listed as 480 mg b.i.d.

For the molecule `CC(C)NC[C@@H](C(=O)N1CCN(c2ncnc3c2[C@H](C)C[C@H]3O)CC1)c1ccc(Cl)cc1` [ipatasertib], the “rPFS, abiraterone with vs without ipatasertib” value in data set [8] is listed as “improved rPFS”.
